AI-2 QS mod: Vibrio harveyi AI-2 quorum sensing modulators, primary screen, JMH597 strain, luminescence/OD600 ratio; activity change, % at 7.5 µM; 300,000 compounds, 0.4% hits; Vibrio harveyi JMH597 AI-2 luminescence/OD600 ratio, 9 h; active compounds read low; strain lacks LuxN and CqsS sensors; 0 = neutral-control median; AID 2094, 2009; in the data active = activity change below about -75%, passing the limit was not always enough;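 note: luminescence divided by OD600 gain over 9 h not by final OD600 alone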
UBC13 inh: UBC13 polyubiquitin chain formation inhibitors, primary screen, biochemical, TR-FRET, uHTS. Ubiquitin-conjugating enzyme E2 N (Homo sapiens), P61088. inhibition, % at 20 µM. 330,000 compounds, 0.47% hits; in the data active = inhibition above about 45%, passing the limit was not always enough
Target sequence (P61088 whole entry, looked up): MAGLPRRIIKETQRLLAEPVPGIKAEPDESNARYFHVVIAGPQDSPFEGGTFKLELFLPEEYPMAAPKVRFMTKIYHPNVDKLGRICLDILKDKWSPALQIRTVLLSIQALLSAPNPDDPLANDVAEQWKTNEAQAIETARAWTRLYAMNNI
T cruzi inh: inhibitors of intracellular T. cruzi growth, primary screen, luminescence, NIH3T3 host cells | AID 1885, 2009 | inhibition, % (concentration not given with the values) | T. cruzi beta-gal in NIH3T3, 90 h | 300,000 compounds, 1.4% hits;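 active = mean inhibition across valid replicates above about 55%, limit read from the data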;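 note: signal also drops with host cell toxicity which is not excluded here; 0% = plate median of DMSO wells and 100% = zero luminescence signal; higher percent means less beta-gal luminescence so fewer parasites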
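System: mouse NIH/3T3 fibroblasts infected with β-gal-expressing T. cruzi Tulahuen C4 / Input: NIH/3T3 cells, 5,000 per well / Buffer or medium: Low-serum DMEM with 2% FBS / Probe or stimulus: 5000 reporter trypomastigotes per well / Schedule: ≥90 h infection period, 3 h prior cell attachment / Measured by: GalScreen luminescence, 60 min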
PP1 counter: PP1-alpha phosphatase inhibitors, primary screen, counter-screen for PP5 inhibitor project, biochemical, fluorescence, OMFP substrate, single point; Serine/threonine-protein phosphatase PP1-alpha catalytic subunit (Homo sapiens), P62136; purified PP1alpha; inhibition, % at 6.7 µM; 320,000 compounds, 0.9% hits;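 active = inhibition above the mean inhibition of all tested compounds plus 3 SD, computed separately for each screening campaign, cut at about 15% in these data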
Target sequence (P62136 whole entry, looked up): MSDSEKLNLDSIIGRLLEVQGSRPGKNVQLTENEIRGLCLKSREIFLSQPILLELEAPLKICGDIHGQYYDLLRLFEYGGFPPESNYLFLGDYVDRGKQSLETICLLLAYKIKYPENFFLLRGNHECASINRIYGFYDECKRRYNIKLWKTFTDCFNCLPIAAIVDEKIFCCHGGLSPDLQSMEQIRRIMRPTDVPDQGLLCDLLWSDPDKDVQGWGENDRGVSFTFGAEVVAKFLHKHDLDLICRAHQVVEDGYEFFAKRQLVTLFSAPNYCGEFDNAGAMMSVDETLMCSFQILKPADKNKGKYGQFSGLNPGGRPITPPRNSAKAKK
pCIP destab: p/CIP-EGFP fusion destabilizers, primary screen, fluorescence, F442A cells. Q05BA5. 16 h. 290,000 compounds, 0.01% hits. decrease of EGFP signal, % at 10 µM. AID 1984, 2009;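 active = EGFP signal decrease of at least 30% at 10 µM or well 3 SD below plate mean, unless failing retest; inactive = the rest, including hits failing retest or dose response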
PP1 inh confirm: PP1 phosphatase inhibitors, confirmation, biochemical, fluorescence, OMFP substrate, triplicate; shares compounds with PP1 counter; purified PP1alpha; inhibition, % at 6.7 µM; 1,900 compounds, 52% hits; AID 2358, 2010;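 active = mean PP1 inhibition above a set limit taken from the earlier primary screen, cut at about 15% in these data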
PP5 inh counter: PP5 phosphatase inhibition by PP1 hits, confirmation, counter-screen for PP1 inhibitor project, biochemical, fluorescence, triplicate; purified PP5c, OMFP fluorescence; 1,900 compounds, 4% hits; AID 2360, 2010; inhibition, % at 6.7 µM; shares compounds with PP1 counter;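 active = mean PP5 inhibition over triplicate wells above about 9.5% taken from the earlier PP1 screen, limit read from the data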
Starred values were filed as active, the others as inactive; ? = inconclusive; . = not tested or not shown. Rows were chosen to be rich in hits. Some 2.8% of all compounds tested hit in one or more screens of this group.

SMILES	AI-2 QS mod	UBC13 inh	T cruzi inh	PP1 counter	pCIP destab	PP1 inh confirm	PP5 inh counter
C/C(=N\NC(=O)c1nnn(-c2nonc2N)c1CN(C)c1ccccc1)c1ccccn1	22	.	31	19*	3	30*	2
CCOc1ccccc1C1C2CCCCC2(O)CCN1C(=O)c1cccs1 (stereo unspecified)	11	4	-5	1	-20	.	.
COc1ccc(NC(=O)c2cc(-c3ccncc3)nc3ccc(Br)cc23)cc1OC	1	18	35	18*	-7	24*	0
CC(=O)NC(c1ccc(C)cc1)c1cc([N+](=O)[O-])c2cccnc2c1O (stereo unspecified)	?	-38	55*	19*	-10	21*	3
O=C1C(Cc2ccccc2)Nc2ncnc(N3CCc4ccccc4C3)c2N1Cc1ccc(Cl)cc1 (stereo unspecified)	25	-42	43	24*	.	20*	6
Cc1ccc(S(=O)(=O)N2CCC(C(=O)Nc3ccc(S(=O)(=O)N4CCCC4)cc3)CC2)cc1	42	-8	26	1	.	.	.
COc1ccc(/C=N/NC(=O)c2cccc([N+](=O)[O-])c2)cc1OC	22	-7	-5	-4	-7	.	.
Cc1ccc2nc(NNC(=O)c3ccc(S(=O)(=O)N4CCc5ccccc5C4)cc3)sc2c1	22	-69	71*	29*	5	25*	2
Cc1ccc(OCC(=O)Nc2nc(-c3ccccn3)cs2)c(C)c1	38	2	12	43*	.	41*	-3
COc1ccc(C(=O)CSc2nc(N)nc(SC)c2C#N)cc1	9	-12	7	27*	-26	28*	0
CCn1c(SCC(=O)Nc2ccc(OC)cc2)nc2c(c1=O)SCC2	18	-5	3	-3	0	.	.
CC(C)[C@H](NC(=O)c1ccccc1Cl)C(=O)Nc1nc(-c2ccccn2)cs1	46	2	66*	18*	-2	27*	0
Cc1cc(C)nc(SCC(=O)c2ccc(F)c(C)c2)n1	.	0	-8	43*	2	-3	-4
COc1ccc(/C=C/c2nnc(NC(=O)COc3ccc(C)cc3)s2)cc1	25	0	-8	18*	3	7	-6
COc1ccc(C(=O)NCCS(=O)(=O)N2CCC3(CC2)OCCO3)cc1	14	-3	5	-4	.	.	.
O=C(Nc1ccc(Cl)cn1)C1CCN(c2ncnc3c2nc2n3CCCCC2)CC1	27	10	-4	-1	-16	.	.
O=C1CCc2cc(S(=O)(=O)N3CCN(C(=O)c4ccco4)CC3)ccc2N1	36	-12	-2	71*	2	-2	-4
O=C(/C=C/c1ccccc1)NC(=S)NNC(=O)c1cnccn1	-8	-8	50	22*	-4	24*	-3
C#CCOCCOCCOCCNc1nc(N2CCN(C(=O)CCCCCCCCCCNC(=O)[C@H](CCCCN)n3cc(CCO)nn3)CC2)nc(N2CCN(C(=O)CCCCCCCCCCNC(=O)[C@H](CCCCN)n3cc(C[C@@H](C)CC)nn3)CC2)n1	.	130*	.	41*	.	13	0
O=C(COc1ccc(NS(=O)(=O)c2ccc(F)cc2)cc1)N1CCOCC1	19	-1	-2	-4	-23	.	.
O=C(N/N=C/c1cc([N+](=O)[O-])ccc1O)c1cccc(N2CCCC2=O)c1	8	-29	-10	25*	-8	21*	-5
CC(C)(O)c1ccccc1CC[C@@H](SCC1(CC(=O)O)CC1)c1cccc(/C=C/c2ccc3ccc(Cl)cc3n2)c1	1	-38	-2	35*	.	43*	-2
Cc1ccccc1C(=O)NC(=S)NCc1ccccc1	12	7	-2	2	-2	.	.
COc1ccccc1OCC(=O)NNC(=O)C1CCN(c2ncnc3sc(C)c(C)c23)CC1	.	7	.	-7	.	.	.
Clc1ccc(OCCCN2CCCC2)cc1Cl	0	-4	48	0	-7	.	.
SMILES	AI-2 QS mod	UBC13 inh	T cruzi inh	PP1 counter	pCIP destab	PP1 inh confirm	PP5 inh counter
Cc1cc(C)c2nc(N3C(=O)C(O)=C(C(=O)c4ccco4)C3c3cccc(O)c3)sc2c1 (stereo unspecified)	.	-16	.	34*	.	26*	2
CN1/C(=C\C(=S)NC(=O)c2ccccc2Cl)C(C)(C)c2ccccc21	35	-33	42	4	-36	.	.
Cc1ccc(NC(=S)NC(=O)C2CC2)cc1Cl	-39	-8	.	.	-4	.	.
CN(Cc1ccccc1)C(=O)C1CCCN1S(=O)(=O)c1ccc2c(c1)n(C)c(=O)c(=O)n2C (stereo unspecified)	27	14	0	-2	-11	.	.
COc1ccccc1NC(=O)NNC(=O)c1ccc2ccccc2c1O	-8	8	2	.	-3	.	.
COc1cccc(NC(=O)c2ccc3c(c2)C(=O)N(CC2CCCO2)C3=O)c1 (stereo unspecified)	20	-13	1	1	-4	.	.
CC(=O)Oc1ccc2c(=O)c(Oc3ccccc3[N+](=O)[O-])coc2c1	22	-4	-19	56*	-4	0	1
CCC1=NN=C(c2ccc(F)cc2)C(c2c[nH]c3ccccc23)N1O (stereo unspecified)	16	-5	6	22*	4	-4	-2
CCCCCCCCCCCCCCCC[n+]1cccc2ccccc21	.	102*	.	52*	-2	37*	8
Cc1noc(C)c1COC(=O)COc1ccc2c(C)cc(=O)oc2c1	16	-8	-9	19*	0	17*	-4
O=S(=O)(NCCC1=CCCCC1)c1c(Cl)cccc1Cl	14	-4	3	1	.	.	.
CCCCCCC1CC(C)(/C(C)=N/NC(N)=O)OC1=O (stereo unspecified)	28	4	6	2	-3	.	.
O=C(Nc1cc(-c2ccccc2)nn1-c1c(Cl)cccc1Cl)c1ccc(F)cc1	.	10	.	.	.	.	.
Cc1ccc(NC(=O)C2C3CCC(O3)C2C(=O)O)c(Br)c1 (stereo unspecified)	20	-8	-17	67*	1	20*	28*
O=C(N/N=C/c1ccc(O)c(O)c1O)/C(=C/c1ccc([N+](=O)[O-])cc1)NC(=O)c1ccccc1	43	-13	34	32*	4	36*	-2
COc1ccc(N(CC(=O)NCc2cccs2)S(=O)(=O)c2c(C)n[nH]c2C)cc1	12	4	-7	-4	-8	.	.

Bioassay records (PubChem BioAssay)
